# Measurements taken from PubChem BioAssay.
# Unmarked numbers belong to inactive results. Some of the results follow. Active and inactive are the calls of the source.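 How the source made its calls, unless noted: active means duplicate-averaged activation above buffer control mean plus 5 SD of those controls; inactive means the rest.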
# Key:
# [1] = nonspecific flux increase, KCNQ1-free cells – parental CHO cells, counter-screen for KCNQ1 potentiator project (AID 493006); conditions: parental CHO-K1 cells, FluxOR thallium flux, at 10 µM; active compounds read high;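 on activation: fluorescence ratio of max minus min over baseline after K+ and Tl+ depolarization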
# How it was run: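 Assay system: parental CHO-K1 cells lacking KCNQ1, loaded with FluxOR thallium dye; timing: dye 90 min RT, compound 20 min RT; signal: kinetic thallium-flux fluorescence; repeats: duplicate wells per compound, percent values averaged; benchmarks: buffer and R-L3 controls; reagent: Potassium/thallium depolarization pulse; read-out: fluorescence change ratio scaled 0% buffer, 100% R-L3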
# [2] = target: Potassium voltage-gated channel subfamily KQT member 1 (Homo sapiens) (UniProt P51787); assay: enhancement of KCNQ1 channel thallium flux – FluxOR thallium flux, CHO cells, duplicates, confirmation (AID 493007;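 active means potentiation averaged over duplicate wells exceeding buffer-only control mean by more than 3 SD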;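 on outcome: cells depolarized by a potassium plus thallium sulfate stimulus after compound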); conditions: KCNQ1 cell line, FluxOR thallium flux fluorescence, at 10 µM; active compounds read high, % of reference activator effect, buffer zero
# Potassium voltage-gated channel subfamily KQT member 1 (Homo sapiens), sequence (P51787 whole entry, looked up): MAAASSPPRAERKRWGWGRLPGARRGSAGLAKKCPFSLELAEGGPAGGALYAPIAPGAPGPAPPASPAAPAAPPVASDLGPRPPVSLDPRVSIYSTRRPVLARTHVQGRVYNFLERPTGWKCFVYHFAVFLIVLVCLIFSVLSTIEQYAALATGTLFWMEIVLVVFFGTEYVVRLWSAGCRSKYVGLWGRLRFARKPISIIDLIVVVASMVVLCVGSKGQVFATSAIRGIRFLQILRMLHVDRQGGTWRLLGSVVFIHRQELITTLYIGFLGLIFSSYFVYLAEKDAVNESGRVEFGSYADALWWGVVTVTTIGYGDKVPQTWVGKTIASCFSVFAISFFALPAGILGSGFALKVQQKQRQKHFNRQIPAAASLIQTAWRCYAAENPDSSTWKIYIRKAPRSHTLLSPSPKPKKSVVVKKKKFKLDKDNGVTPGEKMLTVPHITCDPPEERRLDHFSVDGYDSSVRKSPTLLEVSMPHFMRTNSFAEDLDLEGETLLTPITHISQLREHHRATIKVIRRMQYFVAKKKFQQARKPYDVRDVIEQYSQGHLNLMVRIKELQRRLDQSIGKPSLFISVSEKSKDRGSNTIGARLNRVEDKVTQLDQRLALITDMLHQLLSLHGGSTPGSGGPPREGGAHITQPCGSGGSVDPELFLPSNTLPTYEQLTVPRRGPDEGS
# How it was run: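 material = CHO cells stably expressing the KCNQ1 potassium channel | repeats = duplicate wells per compound | measure = percent activation between buffer and R-L3 responses | signal = FluxOR thallium-flux fluorescence, kinetic read | schedule = FluxOR dye loading 90 min, compound exposure 20 min, room temperature | control set = buffer and R-L3 controls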
# [3] = target: Potassium voltage-gated channel subfamily KQT member 1 (Homo sapiens) (UniProt P51787); assay: KCNQ1 activators by electrophysiology – IonWorks patch clamp, KCNQ1-CHO cells, orthogonal assay for KCNQ1 potentiator project, confirmation (AID 493184;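 active means current rise at least 3 SD above the untreated control mean in each of two repeat wells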); conditions: automated patch clamp current, at 10 µM; active compounds read high
# How it was run: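 Assay system – CHO cells carrying KCNQ1 · Medium – pH 7.4 external bath · Probe or stimulus – depolarizing pulse to +40 mV from -90 mV · Compound dosing – one dose, 10 µM final · Measured by – automated perforated-patch electrophysiology · Measure – % potentiation of steady-state current relative to pre-compound · Repeats – two replicates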
# [4] = target: T1, Potassium voltage-gated channel subfamily E member 1 (Homo sapiens) + Potassium voltage-gated channel subfamily KQT member 1 (Homo sapiens) (UniProt P15382+P51787); assay: KCNQ1-E1 channel activation – thallium flux, CHO-K1 KCNQ1/E1 cells, selectivity assay for KCNQ1 potentiator project, confirmation (AID 493186;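 active means mean duplicate activation above the buffer control mean plus 5 SD of those controls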); conditions: FluxOR thallium flux, at 10 µM; active compounds read high
# T1 sequence (P51787 whole entry, looked up): as the sequence (P51787 whole entry, looked up) above
# How it was run: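 Assay system: CHO-K1 cells with KCNQ1/E1 | Dosing: Single compound concentration per well | Incubation: Dye 90 min, compound 20 min, room temperature | Measured by: FluxOR Tl+ flux fluorescence, kinetic read | Controls: Buffer low control, R-L3 high control | Replicates: Duplicate wells per compound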
# [5] = target: Potassium voltage-gated channel subfamily KQT member 1 (Homo sapiens) (UniProt P51787); assay: blockers of human KCNQ1 channel – cell-based, Tl flux, duplicate, confirmation (AID 588353;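 active means primary screen active, with duplicate mean exceeding buffer control mean plus 3 SD of buffer wells, cut at about 28% in these data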;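 further: 0% = buffer control ratio and 100% = XE991 inhibitor control ratio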); conditions: KCNQ1 cell line, FluxOR thallium flux fluorescence, at 10 µM, active compounds read high
# How it was run: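 Material: KCNQ1 CHO cells; also added: Thallium-potassium depolarizing stimulus buffer; timing: dye loading 90 min, compound 20 min, both room temperature; signal: FluxOR thallium flux fluorescence, 10 s baseline plus 110 s; evaluation: percent inhibition relative to buffer and XE991; benchmarks: buffer and XE991; repeats: duplicates, mean used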
# [6] = nonspecific activity in CHO-K1 cells without KCNQ1 – parental CHO cells, Tl flux, counter-screen for KCNQ1 inhibitor project (AID 588366;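 active means mean of duplicate thallium-flux fluorescence ratios in parental host cells more than 5 SD below the buffer control mean, cut at about 0.38 in these data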;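 further: ratio is peak minus minimum fluorescence divided by baseline fluorescence; actives read low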); conditions: parental CHO-K1, FluxOR thallium flux fluorescence ratio; at 10 µM; active compounds read low; zero means no signal rise above baseline
# How it was run: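 Assay system: CHO-K1 parental line without KCNQ1; Control set: buffer-only controls; Detection: kinetic Tl+ flux fluorescence with FluxOR dye; Schedule: FluxOR dye loading 90 min, compound exposure 20 min, room temperature.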
# [7] = target: Potassium voltage-gated channel subfamily KQT member 2 (Rattus norvegicus) (UniProt O88943); assay: block of rat KCNQ2 potassium channel – cell-based, selectivity assay for KCNQ1 inhibitor project (AID 651746;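 active means mean percent inhibition of the KCNQ2 thallium signal more than 5 SD above the buffer-only control wells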;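 on inhibition: 0% = buffer control wells and 100% = XE-991 inhibitor control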); conditions: KCNQ2 cells, FluxOR thallium flux fluorescence, at 10 µM; active compounds read high
# Potassium voltage-gated channel subfamily KQT member 2 (Rattus norvegicus), sequence (O88943 whole entry, looked up): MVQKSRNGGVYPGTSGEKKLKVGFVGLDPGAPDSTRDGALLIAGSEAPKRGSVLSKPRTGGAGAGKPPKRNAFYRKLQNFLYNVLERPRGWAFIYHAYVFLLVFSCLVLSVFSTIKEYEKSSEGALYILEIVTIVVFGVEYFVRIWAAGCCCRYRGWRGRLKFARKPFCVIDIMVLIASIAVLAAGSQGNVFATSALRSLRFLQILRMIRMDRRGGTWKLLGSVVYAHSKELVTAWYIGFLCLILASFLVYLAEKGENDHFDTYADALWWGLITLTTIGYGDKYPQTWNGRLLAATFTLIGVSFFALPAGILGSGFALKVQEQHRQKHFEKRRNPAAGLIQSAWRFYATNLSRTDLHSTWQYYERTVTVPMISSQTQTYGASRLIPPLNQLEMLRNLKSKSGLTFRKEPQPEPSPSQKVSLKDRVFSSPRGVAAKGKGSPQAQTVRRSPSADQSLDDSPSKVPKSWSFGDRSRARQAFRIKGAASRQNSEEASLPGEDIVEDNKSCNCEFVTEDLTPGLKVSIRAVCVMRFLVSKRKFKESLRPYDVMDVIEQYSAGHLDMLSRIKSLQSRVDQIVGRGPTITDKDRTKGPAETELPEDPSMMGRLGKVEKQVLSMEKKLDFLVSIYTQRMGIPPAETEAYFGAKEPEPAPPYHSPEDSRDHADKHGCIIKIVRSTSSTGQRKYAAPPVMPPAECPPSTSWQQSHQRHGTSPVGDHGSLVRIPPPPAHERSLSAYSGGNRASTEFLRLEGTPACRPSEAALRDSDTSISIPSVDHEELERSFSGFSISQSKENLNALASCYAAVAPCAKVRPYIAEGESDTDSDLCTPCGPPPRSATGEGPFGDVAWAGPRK
# [8] = target: T1, Potassium voltage-gated channel subfamily E member 1 (Homo sapiens) + Potassium voltage-gated channel subfamily KQT member 1 (Homo sapiens); assay: block of human IKs channel complex – CHO-K1 cells, thallium flux, FluxOR, selectivity assay for KCNQ1 inhibitor project (AID 652147;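 active means mean percent inhibition of duplicate wells above the buffer-only control mean plus 3 SD of those controls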;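 on inhibition: 0% = buffer only wells and 100% = XE-991 inhibitor control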); conditions: KCNQ1/KCNE1 cells, FluxOR thallium flux fluorescence, at 10 µM; active compounds read high
# How it was run: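 System – KCNQ1/KCNE1 cells · Also added – depolarizing thallium/potassium stimulus, 5x stock with 12.5 mM Tl2SO4 and K2SO4 · Incubation – dye 90 min and compound 20 min at room temperature · Signal – kinetic FluxOR thallium-sensitive fluorescence, 1 Hz sampling, 150 s post-stimulus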
# [9] = target: Potassium voltage-gated channel subfamily KQT member 1 (Homo sapiens) (UniProt P51787); assay: block of human KCNQ1 potassium current – cell-based, automated electrophysiology, orthogonal assay, confirmation (AID 624120;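 active means KCNQ1 current drop exceeding 3 SD of negative control wells, seen in both duplicate runs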); conditions: KCNQ1-CHO cells, automated patch clamp current; at 10 µM
# How it was run: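 Material: CHO cells expressing human KCNQ1 potassium channel; replication: duplicates; probe or stimulus: voltage stimulus of 2,000 ms steps to +40 mV, -80 mV holding; measured by: automated perforated-patch voltage clamp using amphotericin B; medium: pH 7.4 external buffer; dosing: single test compound dose of 10 µM final; read-out: steady-state current change vs pre-compound, percent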
smiles,measurement,setting,value
O=C(c1nnsc1S(=O)c1ccc(Cl)cc1)N1CCOCC1 (stereo not drawn),outcome,[1],inactive
same,potentiation,[2],17.5% (active)
same,outcome,[3],inactive
same,outcome,[4],inactive
CC(=O)n1cc(N(C(=O)CCl)c2ccc(C)cc2)c2ccccc21,outcome,[1],inactive
same,outcome,[2],inactive
same,outcome,[3],inactive
COc1ccc(/C=C(\NC(=O)c2cccs2)C(=O)N2CCOCC2)cc1OC,activation,[1],137% (active)
same,potentiation,[2],29.5% (active)
same,outcome,[3],inactive
CC(=O)c1ccc(NC(=S)NC(=O)c2c(Cl)c(C)nn2C)cc1,outcome,[1],inactive
same,outcome,[2],inactive
same,outcome,[3],inactive
COc1ccc(O)c(C(=O)c2cnn(-c3ccc(Cl)cc3)c2)c1,outcome,[1],inactive
same,outcome,[2],inactive
same,outcome,[3],inactive
CNCCC=C1c2ccccc2CCc2ccccc21,activation,[1],150% (active)
same,potentiation,[2],76% (active)
same,outcome,[3],inactive
CCc1ccc(NC(=O)C2CCN(C(=O)[C@@H]3Cc4ccccc4CN3)CC2)cc1,outcome,[1],inactive
same,outcome,[2],inactive
same,outcome,[3],inactive
COc1ccc(OC)c(Nc2cc3ccccc3c(=O)[nH]2)c1,outcome,[1],inactive
same,outcome,[2],inactive
same,outcome,[3],inactive
same,outcome,[4],inactive
O=C(NC(=S)NC1CCCc2ccccc21)c1ccc(F)cc1 (stereo not drawn),outcome,[1],inactive
same,potentiation,[2],19.5% (active)
same,outcome,[3],inactive
same,outcome,[4],inactive
CC(C)COc1ccc(-c2nn(-c3ccccc3)cc2/C=C2/SC(=S)N(CC(=O)O)C2=O)cc1,outcome,[1],inactive
same,outcome,[2],inactive
same,outcome,[3],inactive
COc1cccc(CN2CCN(Cc3cc4ccccc4[nH]3)CC2CCO)c1 (stereo not drawn),outcome,[1],inactive
same,potentiation,[2],20% (active)
same,outcome,[3],inactive
same,outcome,[4],inactive
Cn1c(=O)c2c(ncn2CC(=O)OCC(=O)Nc2cc(Cl)ccc2Cl)n(C)c1=O,outcome,[1],inactive
same,outcome,[2],inactive
same,outcome,[3],inactive
O=C(OCc1ccccc1)C1=NNC2C(=O)N(c3ccccc3)C(=O)C12 (stereo not drawn),outcome,[1],inactive
same,outcome,[2],inactive
same,outcome,[3],inactive
same,outcome,[4],inactive
COC(=O)c1ccc(CSc2nnc(SCc3ccc(C(=O)OC)o3)s2)o1,outcome,[1],inactive
same,outcome,[2],inactive
same,outcome,[3],inactive
S=c1[nH]nc(-c2ccccc2)n1/N=C/c1ccc(-c2ccccc2Cl)o1,outcome,[1],inactive
same,outcome,[2],inactive
same,outcome,[3],inactive
same,outcome,[4],inactive
Fc1ccc2[nH]c3c(N4CCSCC4)ncnc3c2c1,inhibition,[5],162% (active)
same,fluorescence ratio (Tl flux),[6],0.362 (active)
same,outcome,[7],inactive
same,outcome,[8],inactive
CC1CCCN(C(C(=O)Nc2ccc(C(C)C)cc2)c2ccc3c(c2)OCO3)C1 (stereo not drawn),inhibition,[5],132% (active)
same,fluorescence ratio (Tl flux),[6],0.429
same,outcome,[9],inactive
same,inhibition,[7],99.7% (active)
same,inhibition,[8],164% (active)
CCc1noc(C)c1C(=O)Oc1ccc(N(C)S(=O)(=O)c2ccc(C)c(C)c2)cc1,inhibition,[5],108% (active)
same,fluorescence ratio (Tl flux),[6],0.408
same,outcome,[9],inactive
same,inhibition,[7],95.3% (active)
same,inhibition,[8],83.5% (active)
CCOC(=O)C1CCN(c2ncnc3c2oc2ccc(Br)cc23)CC1,inhibition,[5],150% (active)
same,fluorescence ratio (Tl flux),[6],0.39
same,outcome,[9],inactive
same,inhibition,[7],129% (active)
same,inhibition,[8],193% (active)
COc1ccc(-c2csc3ncnc(N4CCN(S(=O)(=O)c5cccc(F)c5)CC4)c23)cc1,inhibition,[5],92.5% (active)
same,fluorescence ratio (Tl flux),[6],0.403
same,outcome,[9],inactive
same,inhibition,[7],77% (active)
same,inhibition,[8],122% (active)
CCSc1nsc(NC(=O)Nc2cccc(C(C)=O)c2)n1,inhibition,[5],112% (active)
same,fluorescence ratio (Tl flux),[6],0.514
same,outcome,[9],inactive
same,outcome,[7],inactive
same,outcome,[8],inactive
CC(C)OCCCNc1ncnc2c1[nH]c1ccc(F)cc12,inhibition,[5],95.5% (active)
same,fluorescence ratio (Tl flux),[6],0.443
same,outcome,[9],active
same,outcome,[7],inactive
same,outcome,[8],inactive
CCN(CC)CC(=O)Nc1sc2c(c1C(=O)c1ccccc1C)CCC2,inhibition,[5],104% (active)
same,fluorescence ratio (Tl flux),[6],0.444
same,outcome,[9],inactive
same,inhibition,[7],89% (active)
same,inhibition,[8],168% (active)
Cc1cccc(Nc2ccccc2C(=O)NCc2ccco2)c1C,inhibition,[5],134% (active)
same,fluorescence ratio (Tl flux),[6],0.394
same,outcome,[9],inactive
same,inhibition,[7],101% (active)
same,inhibition,[8],198% (active)
Cc1cc(C)cc(NC(=O)NC2CCCCCCC2)c1,inhibition,[5],146% (active)
same,fluorescence ratio (Tl flux),[6],0.465
same,outcome,[9],active
same,outcome,[7],inactive
same,inhibition,[8],164% (active)
Cc1nc2ccccc2cc1OCc1ccc(F)cc1,inhibition,[5],126% (active)
same,fluorescence ratio (Tl flux),[6],0.438
same,outcome,[9],inactive
same,inhibition,[7],99% (active)
same,inhibition,[8],88.5% (active)
COC(=O)c1ccc(NC(=O)Nc2ccc(C)cc2)cc1,inhibition,[5],62.5% (active)
same,fluorescence ratio (Tl flux),[6],0.504
same,outcome,[7],inactive
same,outcome,[8],inactive
Clc1cccc(-c2nc(NCC3CCCO3)c3ccccc3n2)c1 (stereo not drawn),inhibition,[5],116% (active)
same,fluorescence ratio (Tl flux),[6],0.394
same,outcome,[9],inactive
same,inhibition,[7],118% (active)
same,inhibition,[8],154% (active)
COc1ccc(C(=O)NC2CCCc3c2cnn3-c2cccc(C)c2C)c(OC)n1 (stereo not drawn),inhibition,[5],132% (active)
same,fluorescence ratio (Tl flux),[6],0.296 (active)
same,inhibition,[7],127% (active)
same,inhibition,[8],184% (active)
